Measurements from ChEMBL document CHEMBL1140867, “Photodynamic molecular beacon triggered by fibroblast activation protein on cancer-associated fibroblasts for diagnosis and treatment of epithelial cancers” (J Med Chem, 2009).
Peptide text beside a SMILES is read from it. * marks the point of attachment. Pyropheophorbide(a) = C=Cc1c(C)c2cc3nc(c4c5[nH]c(cc6nc(cc1[nH]2)C(C)=C6CC)c(C)c5C(=O)C4)[C@@H](CCC(=O)*)[C@@H]3C

B1: Prolyl endopeptidase FAP (Mus musculus), P97321 (protein)
chain: MKTWLKTVFGVTTLAALALVVICIVLRPSRVYKPEGNTKRALTLKDILNGTFSYKTYFPNWISEQEYLHQSEDDNIVFYNIETRESYIILSNSTMKSVNATDYGLSPDRQFVYLESDYSKLWRYSYTATYYIYDLQNGEFVRGYELPRPIQYLCWSPVGSKLAYVYQNNIYLKQRPGDPPFQITYTGRENRIFNGIPDWVYEEEMLATKYALWWSPDGKFLAYVEFNDSDIPIIAYSYYGDGQYPRTINIPYPKAGAKNPVVRVFIVDTTYPHHVGPMEVPVPEMIASSDYYFSWLTWVSSERVCLQWLKRVQNVSVLSICDFREDWHAWECPKNQEHVEESRTGWAGGFFVSTPAFSQDATSYYKIFSDKDGYKHIHYIKDTVENAIQITSGKWEAIYIFRVTQDSLFYSSNEFEGYPGRRNIYRISIGNSPPSKKCVTCHLRKERCQYYTASFSYKAKYYALVCYGPGLPISTLHDGRTDQEIQVLEENKELENSLRNIQLPKVEIKKLKDGGLTFWYKMILPPQFDRSKKYPLLIQVYGGPCSQSVKSVFAVNWITYLASKEGIVIALVDGRGTAFQGDKFLHAVYRKLGVYEVEDQLTAVRKFIEMGFIDEERIAIWGWSYGGYVSSLALASGTGLFKCGIAVAPVSSWEYYASIYSERFMGLPTKDDNLEHYKNSTVMARAEYFRNVDYLLIHGTADDNVHFQNSAQIAKALVNAQVDFQAMWYSDQNHGISSGRSQNHLYTHMTHFLKQCFSLSD

Experiments:
HEK293 = assay: Photocytotoxicity against mouse FAP expressing HEK293 cells assessed as reduction of cell viability at 4 uM in presence of 2 J cm'-2 radiation by MTT assay; format: functional, Homo sapiens
How it was run: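 HEK-mFAP and HEK-Vector cells, 2.5×10^4 per well, grown 2 days, then incubated 24 h with compound diluted in FBS-free DMEM (DMSO/Tween 80 formulation) at 8 or 4 µM. Cells rinsed and refed, then irradiated with a 670 nm laser at 130 mW cm⁻², 16 s (2 J cm⁻²) or kept dark. Incubated overnight; MTT 2 h, SDS/HCl solubilization, absorbance read at 570 nm.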

[1] = substrate: C=Cc1c(C)c2cc3nc(c4c5[nH]c(cc6nc(cc1[nH]2)C(C)=C6CC)c(C)c5C(=O)C4)[C@@H](CCC(=O)N[C@H](C(=O)N[C@@H](CO)C(=O)NCC(=O)N1CCC[C@H]1C(=O)N[C@@H](CC(N)=O)C(=O)N[C@@H](CCC(N)=O)C(=O)N[C@@H](CCC(=O)O)C(=O)N[C@@H](CCC(N)=O)C(=O)N[C@@H](CCCCNOC(=O)CCCN(C)c1ccc(/N=N/c2cccc4nc5ccc(N(CC)CC)cc5[n+](-c5ccccc5)c24)cc1)C(N)=O)[C@@H](C)O)[C@@H]3C; assay: Activity of mouse FAP assessed as enzyme mediated drug cleavage by measuring increase in fluorescence intensity
How it was run: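 Purified murine FAP (2 µg) with substrate at 0.1–6 µM in 1 mL 0.12 M NaCl/0.12 M TRIS pH 7.37 (substrate first dissolved in DMSO/Tween 80), 37 °C. Fluorescence followed continuously at ex 650/em 675 nm; excess mFAP (10 µg) added after 1 h. Initial rates (10% depletion), triplicate; Vmax, Km, kcat and kcat/Km from nonlinear Michaelis–Menten fit.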

| Molecule | Activity (HEK293) [%] | Km [1] [µM] | Vmax [1] [pmol/min] | kcat [1] [s⁻¹] |
| --- | --- | --- | --- | --- |
| C=Cc1c(C)c2cc3nc(c4c5[nH]c(cc6nc(cc1[nH]2)C(C)=C6CC)c(C)c5C(=O)C4)[C@@H](CCC(=O)N[C@H](C(=O)N[C@@H](CO)C(=O)NCC(=O)N1CCC[C@H]1C(=O)N[C@@H](CC(N)=O)C(=O)N[C@@H](CCC(N)=O)C(=O)N[C@@H](CCC(=O)O)C(=O)N[C@@H](CCC(N)=O)C(=O)N[C@@H](CCCCN)C(N)=O)[C@@H](C)O)[C@@H]3C ({Pyropheophorbide(a)}-TSGPNQEQK-NH2) | 40 | – | – | – |
| B1 | – | 1.02 | 36 | 0.0292 |
